Key:
Settings in all cases: in vivo
[1] = system: Rattus norvegicus; experiment: Tissue uptake (muscle) of [125I]- after administration of [125I]-labeled compound to immature female rats (n=4) in the absence of 60 microg coinjected estradiol after 2 hours; type: ADME, organism-based
How it was run: (§1)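 Immature female Fischer rats, 24 days old, 55-60 g, unanesthetized in retention cages, given HPLC-purified 125I-labeled steroid (3 μCi, 111 kBq) via lateral tail vein in 200 μL of 9% ethanol-saline with 1% Tween-80. The blocking group was coinjected with 60 μg unlabeled estradiol and sampled at 1 h. Animals were killed under ether at 0.5-24 h. Tissues were KCl-washed, blotted, weighed and gamma-counted. Results are % ID/g, with variation as small-sample-corrected %CV.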

[2] = system: Rattus norvegicus; experiment: Tissue uptake (muscle) of [125I]- after administration of [125I]-labeled compound to immature female rats (n=5) in the absence of 60 microg coinjected estradiol after 1 hour; type: ADME, organism-based; how it was run: as §1
[3] = system: Rattus norvegicus; experiment: Tissue uptake (fat) of [125I]- after administration of [125I]-labeled compound to immature female rats (n=3) in the presence of 60 microg coinjected estradiol after 1 hour; type: ADME, organism-based; how it was run: as §1
[4] = system: Rattus norvegicus; experiment: Tissue uptake (kidneys) of [125I]- after administration of [125I]-labeled compound to immature female rats (n=3) in the absence of 60 microg coinjected estradiol after 0.5 hours; type: ADME, organism-based, Kidney; how it was run: as §1
[5] = system: Rattus norvegicus; experiment: Tissue uptake (kidneys) of [125I]- after administration of [125I]-labeled compound to immature female rats (n=3) in the absence of 60 microg coinjected estradiol after 24 hours; type: ADME, organism-based, Kidney; how it was run: as §1
[6] = system: Rattus norvegicus; experiment: Tissue uptake (kidneys) of [125I]- after administration of [125I]-labeled compound to immature female rats (n=5) in the absence of 60 microg coinjected estradiol after 1 hour; type: ADME, organism-based, Kidney; how it was run: as §1
[7] = system: Rattus norvegicus; experiment: Tissue uptake (liver) of [125I]- after administration of [125I]-labeled compound to immature female rats (n=3) in the absence of 60 microg coinjected estradiol after 0.5 hours; type: ADME, organism-based; how it was run: as §1
[8] = system: Rattus norvegicus; experiment: Tissue uptake (liver) of [125I]- after administration of [125I]-labeled compound to immature female rats (n=3) in the absence of 60 microg coinjected estradiol after 24 hours; type: ADME, organism-based; how it was run: as §1
[9] = system: Rattus norvegicus; experiment: Tissue uptake (liver) of [125I]- after administration of [125I]-labeled compound to immature female rats (n=3) in the presence of 60 microg coinjected estradiol after 1 hour; type: ADME, organism-based; how it was run: as §1
[10] = system: Rattus norvegicus; experiment: Tissue uptake (liver) of [125I]- after administration of [125I]-labeled compound to immature female rats (n=4) in the absence of 60 microg coinjected estradiol after 5 hours; type: ADME, organism-based; how it was run: as §1
[11] = system: Rattus norvegicus; experiment: Tissue uptake (liver) of [125I]- after administration of [125I]-labeled compound to immature female rats (n=5) in the absence of 60 microg coinjected estradiol after 1 hour; type: ADME, organism-based; how it was run: as §1
[12] = system: Rattus norvegicus; experiment: Tissue uptake (lungs) of [125I]- after administration of [125I]-labeled compound to immature female rats (n=3) in the absence of 60 microg coinjected estradiol after 0.5 hours; type: ADME, organism-based; how it was run: as §1
[13] = system: Rattus norvegicus; experiment: Tissue uptake (lungs) of [125I]- after administration of [125I]-labeled compound to immature female rats (n=3) in the absence of 60 microg coinjected estradiol after 24 hours; type: ADME, organism-based; how it was run: as §1
[14] = system: Rattus norvegicus; experiment: Tissue uptake (lungs) of [125I]- after administration of [125I]-labeled compound to immature female rats (n=4) in the absence of 60 microg coinjected estradiol after 5 hours; type: ADME, organism-based; how it was run: as §1
[15] = system: Rattus norvegicus; experiment: Tissue uptake (muscle) of [125I]- after administration of [125I]-labeled compound to immature female rats (n=3) in the absence of 60 microg coinjected estradiol after 0.5 hours; type: ADME, organism-based; how it was run: as §1
[16] = system: Rattus norvegicus; experiment: Tissue uptake (thyroid) of [125I]- after administration of [125I]-labeled compound to immature female rats (n=3) in the absence of 60 microg coinjected estradiol after 0.5 hours; type: ADME, organism-based, Thyroid gland
How it was run: (§2)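 Immature female Fischer rats, 24 days old, 55-60 g, unanesthetized in retention cages, got HPLC-purified n.c.a. 125I-labeled steroid (3 μCi, 111 kBq) by lateral tail vein. Dose was given in 200 μL saline with 9% ethanol and 1% Tween-80. Deep ether anesthesia, axillary artery cut; tissues KCl-washed, blotted, weighed, gamma-counted as % ID/g; variation as small-sample-corrected %CV.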

[17] = system: Rattus norvegicus; experiment: Tissue uptake (spleen) of [125I]- after administration of [125I]-labeled compound to immature female rats (n=4) in the absence of 60 microg coinjected estradiol after 2 hours; type: ADME, organism-based; how it was run: as §2
[18] = system: Rattus norvegicus; experiment: Tissue uptake (spleen) of [125I]- after administration of [125I]-labeled compound to immature female rats (n=4) in the absence of 60 microg coinjected estradiol after 5 hours; type: ADME, organism-based; how it was run: as §2
[19] = system: Rattus norvegicus; experiment: Tissue uptake (spleen) of [125I]- after administration of [125I]-labeled compound to immature female rats (n=5) in the absence of 60 microg coinjected estradiol after 1 hour; type: ADME, organism-based; how it was run: as §2
[20] = system: Rattus norvegicus; experiment: Tissue uptake (uterus) of [125I]- after administration of [125I]-labeled compound to immature female rats (n=4) in the absence of 60 microg coinjected estradiol after 5 hours; type: ADME, organism-based; how it was run: as §2
[21] = system: Rattus norvegicus; experiment: Tissue uptake (uterus) of [125I]- after administration of [125I]-labeled compound to immature female rats (n=5) in the absence of 60 microg coinjected estradiol after 1 hour; type: ADME, organism-based; how it was run: as §2
[22] = system: Rattus norvegicus; experiment: Tissue uptake (blood) of [125I]- after administration of [125I]-labeled compound to immature female rats (n=4) in the absence of 60 microg coinjected estradiol after 2 hours; type: ADME, organism-based; how it was run: as §1
[23] = system: Rattus norvegicus; experiment: Tissue uptake (thyroid) of [125I]- after administration of [125I]-labeled compound to immature female rats (n=3) in the presence of 60 microg coinjected estradiol after 1 hour; type: ADME, organism-based, Thyroid gland; how it was run: as §2
[24] = system: Rattus norvegicus; experiment: Tissue uptake (thyroid) of [125I]- after administration of [125I]-labeled compound to immature female rats (n=4) in the absence of 60 microg coinjected estradiol after 2 hours; type: ADME, organism-based, Thyroid gland; how it was run: as §2
[25] = system: Rattus norvegicus; experiment: Tissue uptake (thyroid) of [125I]- after administration of [125I]-labeled compound to immature female rats (n=4) in the absence of 60 microg coinjected estradiol after 5 hours; type: ADME, organism-based, Thyroid gland; how it was run: as §2
[26] = system: Rattus norvegicus; experiment: Tissue uptake (thyroid) of [125I]- after administration of [125I]-labeled compound to immature female rats (n=5) in the absence of 60 microg coinjected estradiol after 1 hour; type: ADME, organism-based, Thyroid gland; how it was run: as §2
[27] = system: Rattus norvegicus; experiment: Tissue uptake (uterus) of [125I]- after administration of [125I]-labeled compound to immature female rats (n=3) in the presence of 60 microg coinjected estradiol after 1 hour; type: ADME, organism-based; how it was run: as §2
[28] = system: Rattus norvegicus; experiment: Tissue uptake (uterus) of [125I]- after administration of [125I]-labeled compound to immature female rats (n=4) in the absence of 60 microg coinjected estradiol after 2 hours; type: ADME, organism-based; how it was run: as §2
[29] = system: Rattus norvegicus; experiment: Tissue uptake (blood) of [125I]- after administration of [125I]-labeled compound to immature female rats (n=3) in the absence of 60 microg coinjected estradiol after 0.5 hours; type: ADME, organism-based; how it was run: as §1
[30] = system: Rattus norvegicus; experiment: Tissue uptake (blood) of [125I]- after administration of [125I]-labeled compound to immature female rats (n=3) in the presence of 60 microg coinjected estradiol after 1 hour; type: ADME, organism-based; how it was run: as §1
[31] = system: Rattus norvegicus; experiment: Tissue uptake (spleen) of [125I]- after administration of [125I]-labeled compound to immature female rats (n=3) in the presence of 60 microg coinjected estradiol after 1 hour; type: ADME, organism-based; how it was run: as §2

Row | ID/g [1] | ID/g [2] | ID/g [3] | ID/g [4] | ID/g [5] | ID/g [6] | ID/g [7] | ID/g [8] | ID/g [9] | ID/g [10] | ID/g [11] | ID/g [12] | ID/g [13] | ID/g [14] | ID/g [15] | ID/g [16] | ID/g [17] | ID/g [18] | ID/g [19] | ID/g [20] | SMILES | other results
1 | 0.15% | 0.32% | 1.64% | 1.3% | 0.3% | 0.83% | 1.94% | 0.13% | 1.09% | 0.72% | 1.26% | 0.82% | 0.03% | 0.19% | 0.54% | 40.33% | 0.33% | 0.22% | 0.43% | 3.86% | C[C@@H]1Cc2cc(O)ccc2[C@H]2CC[C@]3(C)[C@@H](O)[C@H](I)C[C@H]3[C@H]12 | ID/g [21]: 5.25%; ID/g [22]: 0.32%; ID/g [23]: 43.5%; ID/g [24]: 66.19%; ID/g [25]: 320.54%; ID/g [26]: 45.15%; ID/g [27]: 0.34%; ID/g [28]: 6.35%; ID/g [29]: 0.45%; ID/g [30]: 0.33%; ID/g [31]: 0.43%
2 | 0.52% | 0.69% | 1.63% | 2.26% | 0.24% | 1.83% | 5.91% | 0.96% | 4.5% | 2.31% | 3.48% | 1.72% | 0.23% | 0.76% | 1.05% | 105.65% | 1.76% | 1.28% | 1.49% | 7.76% | CCO[C@H]1C[C@]2(C)[C@@H](O)[C@H](I)C[C@H]2[C@@H]2CCc3cc(O)ccc3[C@H]21 | ID/g [21]: 11.67%; ID/g [22]: 0.89%; ID/g [23]: 156.51%; ID/g [24]: 218.87%; ID/g [25]: 703.1%; ID/g [26]: 110.96%; ID/g [27]: 0.72%; ID/g [28]: 13.08%; ID/g [29]: 1.29%; ID/g [30]: 1.09%; ID/g [31]: 1.6%
